What was measured:
[1] = test system: KB cells; assay: Cellular uptake; assay type: cell-based
Method in brief: (§1)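 Cells were grown 48 h in folate-free RPMI 1640, then given conjugates at 5 μg/mL DOX for 1 h at 37°C. For blocking, 1 mM free folate was added before the conjugates. For microscopy, monolayers were rinsed 3× with PBS, fixed in 4% paraformaldehyde for 15 min and imaged by fluorescence at equal exposure. For flow cytometry, 3×10^5 trypsinized cells per tube received the same treatment and were rinsed before reading.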

[2] = test system: KB cells; assay: MTT cytotoxicity assay; assay type: cell-based
Method in brief: (§2)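 Cells kept in folate-free medium were seeded at 5×10^3 per well and grown 24 h. They were then exposed for 2 h at 37°C to serial dilutions of 1.56–25.00 μg/mL DOX equivalent, followed by 72 h in drug-free DMEM. MTT (5 mg/mL stock) was added for 4 h, formazan was dissolved in DMSO and absorbance read at 490 nm. Five parallel experiments; mean ± SD.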

[3] = Tissue distribution of DOX after intravenous injection; assay type: in vivo; conditions: mice, i.v. 5 mg/kg, compared with free DOX
Method in brief: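 Male Kunming mice (~25 g, 6–8 weeks) received 5 mg/kg DOX equivalent intravenously. Heart, liver, spleen and kidney were collected at 30 min and 3 h. Tissue was homogenized in ethanol/HCl/water and centrifuged at 12,000 rpm for 15 min. DOX in the supernatant was measured by fluorescence spectrophotometry. n=4; mean ± SD.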

[4] = test system: HeLa cells; assay: Cellular uptake; assay type: cell-based
Method in brief: as §1

[5] = test system: HeLa cells; assay: Apoptosis assay; assay type: cell-based; conditions: 3 μg/mL DOX
Method in brief: (§3)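 HeLa or KB cells were seeded at 4×10^5 per well, cultured 24 h, then exposed to conjugates at 3 μg/mL DOX for 24 h at 37°C. For receptor blocking, 1 mM free folate was added before the drug. Trypsinized and floating cells were pooled and stained with annexin V-FITC/PI. 20,000 cells per sample were analysed by flow cytometry, with FSC/SSC gating to exclude debris. Q2 was scored as late and Q4 as early apoptosis. Mean ± SD, three independent experiments.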

[6] = test system: KB cells; assay: Apoptosis assay; assay type: cell-based; conditions: 3 μg/mL DOX
Method in brief: as §3

[7] = Pharmacokinetic analysis of plasma DOX after intravenous injection; assay type: in vivo; conditions: Kunming mice, i.v. 5 mg/kg DOX, noncompartmental
[8] = test system: Subcutaneous KB tumors; assay: KB xenograft tumor mouse model; assay type: in vivo, BALB/c nude mice; conditions: KB xenograft nude mice, single i.v. dose 8 mg/kg DOX
Method in brief: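 Female BALB/c nude mice (6–8 weeks, 16–18 g) were inoculated subcutaneously in the front armpit with 2.5×10^6 KB cells. Once tumors were established, mice got a single tail-vein injection of 8 mg/kg DOX equivalent; saline served as control. Tumors were measured every 4 days, with volume = length × width² × 0.52. Body weight was recorded every 4 days and survival was followed. n=6 per group; mean ± SD.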

[9] = test system: HeLa cells; assay: MTT cytotoxicity assay; assay type: cell-based
Method in brief: as §2

[10] = 2 h drug incubation then 72 h culture, DOX concentration, mean ± SD

Substance: folate-polyethylene glycol-immunoglobulin G-doxorubicin [FA-PEG-IgG-DOX]
- fluorescence intensity (microscopy) ([1]; 5 μg/mL DOX, 1 h, 37°C): apparently higher than IgG-DOX
- uptake after 1 mM folate pretreatment (microscopy) ([1]; 1 mM folate pretreatment): could be blocked
- IC50 as fraction of that of IgG-DOX [2]: about 1/12
- antitumor activity, times higher than IgG-DOX [2]: at least 8 times
- IC50 [2, 10]: 1.78 ± 0.4 µg/mL
- DOX concentration in the heart [3]: at the same level with that following free DOX injection
- fluorescence intensity (microscopy) ([4]; 5 μg/mL DOX, 1 h, 37°C): apparently higher than IgG-DOX
- uptake after 1 mM folate pretreatment (microscopy) ([4]; 1 mM folate pretreatment): could be blocked
- proapoptotic effect after pretreatment with 1 mM folate [5]: significantly diminished
- proapoptotic effect after pretreatment with 1 mM folate [6]: significantly diminished
- AUC(0–∞) [7]: 992.943 μg/mL⋅h
- CLz [7]: 0.19 mL/day/kg
- Cmax [7]: 225.275 ng/mL
- Vz [7]: 0.070 L/kg
- body weight change [8]: minor body weight reduction
- survival of treated mice [8]: prolonged the survival of treated mice compared with DOX
- tumor growth from day 12 to day 25 [8]: maintained a very low growth rate
- average tumor size at day 25 after injection ([8]; day 25): 553 mm^3
- IC50 as fraction of that of IgG-DOX [9]: about 1/8
- antitumor activity, times higher than IgG-DOX [9]: at least 8 times
- IC50 [9, 10]: 3.22 ± 0.9 µg/mL
